Measurements: ChEMBL document CHEMBL3259717, “Synthetic calanolides with bactericidal activity against replicating and nonreplicating Mycobacterium tuberculosis” (J Med Chem, 2014)
≈ marks a conversion by molar mass, not a printed value.

What was measured:
[1] = system: Mycobacterium tuberculosis; assay: Antibacterial activity against replicating form of Mycobacterium tuberculosis MC2 6220 assessed as growth inhibition after 7 days by high-throughput screening assay; assay type: functional; conditions: MC2 6220, 168 h
In short: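 Attenuated Mtb mc26220 ΔpanCDΔlysA in 7H9 with glycerol, tyloxapol, OADC, casein amino acids, 240 μg/mL L-lysine, 24 μg/mL pantothenate. Mid-log cells diluted to OD580 0.01 in 384-well plates, compound in DMSO, 7 days at 37 °C, 20% O2, 5% CO2. OD580 read; MIC90 = 90% growth inhibition vs DMSO.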

[2] = system: Mycobacterium tuberculosis; assay: Antibacterial activity against non-replicating form of Mycobacterium tuberculosis MC2 6220 assessed as growth inhibition after 3 days by high-throughput screening assay; assay type: functional; conditions: MC2 6220, 72 h
In short: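 Log-phase mc26220 washed in PBS/tyloxapol, resuspended in Sauton's-based NR medium (butyrate, 0.5 mM NaNO2, pH 5.0) at OD580 0.1. Compound exposure 3 days at 37 °C, 1% O2, 5% CO2. Then R medium added (5-fold dilution), 7 days outgrowth at 20% O2. OD580 read; MIC90 = 90% inhibition vs DMSO.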

[3] = Cytotoxicity against human HepG2 cells assessed as decrease in ATP signal after 2 days by CellTiter-Glo assay; assay type: cell-based; conditions: read-out: LD50
In short: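 HepG2 in DMEM with 10% FBS, pyruvate, glutamine, HEPES and nonessential amino acids, seeded 3000 cells/well in 384-well plates. Compound for 2 days at 1% final DMSO. ATP read by CellTiter-Glo luminescence. LD50 = 50% drop in ATP signal vs DMSO. SI = LD50/MIC90 against replicating Mtb.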

| SMILES | MIC90 [1] [µg/mL] | MIC90 [2] [µg/mL] | CC50 at 48 h [3] [µg/mL] |
| --- | --- | --- | --- |
| CC1(C)C=Cc2c(c3c(-c4ccccc4)cc(=O)oc3c3cc([N+](=O)[O-])oc23)O1 | 2 (≈ 5.14 µM) | 19 (≈ 48.8 µM) | – |
| CCCc1cc(=O)oc2cc(NCc3ccc(F)cc3)c3c(c12)OC(C)(C)C=C3 | > 20 | > 20 | – |
| CCCc1cc(=O)oc2cc(OC3CCN(C(=O)Nc4ccc(F)cc4)CC3)c3c(c12)OC(C)(C)C=C3 | > 24 | > 24 | – |
| CCCc1cc(=O)oc2c3c(c4cc([N+](=O)[O-])oc4c12)OC(C)CC3=O (configuration not stated) | > 50 | 6 (≈ 16.8 µM) | – |
| CCCc1cc(=O)oc2cc(OCCc3cccs3)c3c(c12)OC(C)(C)C=C3 | > 20 | > 20 | – |
| CCCc1cc(=O)oc2c1c1c(c3occc32)C=CC(C)(C)O1 | > 100 | > 100 | – |
| CCCc1cc(=O)oc2cc(OC3CCN(C(=O)NCc4ccccc4)CC3)c3c(c12)OC(C)(C)C=C3 | > 25 | > 25 | > 25 |
| CCCCCCCNC(=O)N1CCN(c2cc3oc(=O)cc(CCC)c3c3c2C=CC(C)(C)O3)CC1 | > 25 | > 25 | > 25 |
| CCCc1cc(=O)oc2cc(NC(=O)c3cnccn3)c3c(c12)OC(C)(C)C=C3 | > 20 | > 20 | – |
| CCCc1cc(=O)oc2c3c(cc(OCCO)c12)O[C@H]([N+](=O)[O-])[C@H]3O (racemic) | < 1 | < 1 | < 1 |
| CCCc1cc(=O)oc2c3c(cc(OCCOC(=O)c4cnccn4)c12)O[C@H]([N+](=O)[O-])[C@H]3O (racemic) | < 1 | < 1 | < 1 |
| CCCc1cc(=O)oc2cc(NC(=O)Nc3cccc4ccccc34)c3c(c12)OC(C)(C)C=C3 | > 23 | > 23 | – |
| CCCc1cc(=O)oc2cc(NCc3ccccc3)c3c(c12)OC(C)(C)C=C3 | 19 (≈ 50.6 µM) | > 19 | – |
| CCCc1cc(=O)oc2cc(OC(C)=O)c3c(c12)OC(C)(C)C=C3 | > 16 | > 16 | – |
| CCCc1cc(=O)oc2c1c(O)cc1oc([N+](=O)[O-])cc12 | > 14 | > 14 | – |
| CCCc1cc(=O)oc2cc(OC(=O)/C=C/c3ccccc3)c3c(c12)OC(C)(C)C=C3 | > 21 | > 21 | – |

| SMILES | MIC90 [1] [µg/mL] | MIC90 [2] [µg/mL] | CC50 at 48 h [3] [µg/mL] |
| --- | --- | --- | --- |
| CCCc1cc(=O)oc2cc(N3CCN(C(=O)Nc4ccc(C(C)C)cc4)CC3)c3c(c12)OC(C)(C)C=C3 | > 26 | > 26 | > 26 |
| CCCc1cc(=O)oc2cc(NC(=O)c3ccccc3)c3c(c12)OC(C)(C)C=C3 | > 19 | > 19 | – |
| CCCc1cc(=O)oc2c3c(c4c(c12)OC(C)(C)C=C4)OC(C)(OC(C)=O)C3=O (configuration not stated) | > 20 | > 20 | – |
| CCCc1cc(=O)oc2c3c(c4c(c12)OC(C)(C)C=C4)OC(OC(C)=O)C3=O (configuration not stated) | > 100 | 6 (≈ 15.6 µM) | – |
| CCCc1cc(=O)oc2c(C(=O)CC)c(N3CCN(c4ccccn4)CC3)c3c(c12)OC(C)(C)C=C3 | > 24 | > 24 | – |
| CCCc1cc(=O)oc2cc(OC)c3c(c12)OC(C)(C)C=C3 | > 15 | > 15 | – |
| Cc1c(Cc2ccccc2)c(=O)oc2c1c1c(c3oc([N+](=O)[O-])cc32)C=CC(C)(C)O1 | 2 (≈ 4.79 µM) | > 21 | – |
| CCCc1cc(=O)oc2cc(OC3CCCC3)c3c(c12)OC(C)(C)C=C3 | > 23 | > 23 | > 23 |
| CCCc1cc(=O)oc2cc(Nc3ccccc3)c3c(c12)OC(C)(C)C=C3 | > 18 | > 18 | – |
| CCCc1cc(=O)oc2c(C(=O)O)c(O)c3c(c12)OC(C)(C)C=C3 | > 17 | > 17 | > 17 |
| CCCc1cc(=O)oc2c(C(=O)CC)c(N3CCSCC3)c3c(c12)OC(C)(C)C=C3 | > 21 | > 21 | – |
| CCCc1cc(=O)oc2cc(NCc3cccc(F)c3)c3c(c12)OC(C)(C)C=C3 | > 20 | > 20 | – |
| CCCc1cc(=O)oc2cc(OCC3CC3)c3c(c12)OC(C)(C)C=C3 | > 17 | > 17 | – |
| CCCc1cc(=O)oc2cc(C#CCO)c3c(c12)OC(C)(C)C=C3 | > 16 | > 16 | > 16 |
| CCCc1cc(=O)oc2c(C(=O)CC)c(N(C)C)c3c(c12)OC(C)(C)C=C3 | > 18 | > 18 | – |
| CCCc1cc(=O)oc2c(C(=O)CC)c(N3CCN(c4ccncc4)CC3)c3c(c12)OC(C)(C)C=C3 | > 24 | > 24 | – |
